Reference: ChEMBL document CHEMBL4627348, “Synthesis of (1,3,4-thiadiazol-2-yl)-acrylamide derivatives as potential antitumor agents against acute leukemia cells” (Bioorg Med Chem Lett, 2020)

What was measured:
Format in all cases: functional
[1] = test system: HL-60; test: Antiproliferative activity against human HL60 cells assessed as growth inhibition at 1 uM after 48 hrs by CCK-8 assay relative to control; settings: HL-60, 48 h, read-out: GI
In short: (§1)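 Positive-control reference compound run at 1 μM alongside the 20 μM screen. CCK-8 viability after 48 h exposure, inhibition ratio relative to control.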

[2] = test system: RS4-11; test: Induction of apoptosis in human RS4:11 cells assessed as viable cells at 0.5 uM after 48 hrs by Annexin-V and 7-AAD staining based flow cytometric analysis (reference value: 94.06%); settings: RS4-11, 48 h, read-out: Activity
[3] = test system: RS4-11; test: Induction of apoptosis in human RS4:11 cells assessed as early apoptotic cells at 0.5 uM after 48 hrs by Annexin-V and 7-AAD staining based flow cytometric analysis (reference value: 2.56%)
[4] = test system: RS4-11; test: Induction of apoptosis in human RS4:11 cells assessed as necrotic cells at 0.5 uM after 48 hrs by Annexin-V and 7-AAD staining based flow cytometric analysis (reference value: 0.67%)
[5] = test system: RS4-11; test: Induction of apoptosis in human RS4:11 cells assessed as late apoptotic cells at 0.5 uM after 48 hrs by Annexin-V and 7-AAD staining based flow cytometric analysis (reference value: 2.71%)
[6] = test system: RS4-11; test: Antiproliferative activity against human RS4:11 cells assessed as growth inhibition at 1 uM after 48 hrs by CCK-8 assay relative to control; settings: RS4-11, 48 h, read-out: GI; in short: as §1

## CC1(C)CCC(CN2CCN(c3ccc(C(=O)NS(=O)(=O)c4ccc(NCC5CCOCC5)c([N+](=O)[O-])c4)c(Oc4cnc5[nH]ccc5c4)c3)CC2)=C(c2ccc(Cl)cc2)C1 [VENETOCLAX]
[1]
  inhibition of growth at 1 µM: 98%
[2]
  viability at 0.5 µM: 2.71%
[3]
  Activity: 11.91%
[4]
  Activity: 2.11%
[5]
  Activity: 83.27%
[6]
  inhibition of growth at 1 µM: 95%
